Where “and” joins values, the source holds several entries; their conditions need not be identical. Identical values can stand only once.
Test system: Fibroblast
Assay: Multiplex assay against human fibroblast
Assay type: toxicity, cell-based
In short: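 Live cells were stained at seeding with Hoechst33342, BioTracker Green Microtubule Cytoskeleton Dye, MitoTracker Red and Annexin V Alexa Fluor 680, then imaged on a CQ1 microscope at 37°C and 5% CO2 after compound addition. CellPathfinder machine-learning gating split cells into Hoechst high-intensity objects or normal cells. Normal cells were split into healthy, pyknosed or fragmented nuclei, and pyknosed cells into mitotic or apoptotic. Tubulin, mitochondrial-mass and membrane-permeability phenotypes are per cents of healthy-nucleus cells.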

[1] = 12 h, 1 µM, compound concentration 1 uM
[2] = 12 h, 10 µM, compound concentration 10 uM
[3] = 24 h, 1 µM, compound concentration 1 uM
[4] = 24 h, 10 µM, compound concentration 10 uM
[5] = 48 h, 1 µM, compound concentration 1 uM
[6] = 48 h, 10 µM, compound concentration 10 uM

For `CC(N)C1CCC(C(=O)Nc2ccncc2)CC1` (stereo not drawn), the “Population Fragmented Nuclei (%)” value [1] was 12.67% and 4.31%, the “Population Healthy Nuclei (%)” value [1] was 64.25% and 88.36% and the “Population Hoechst High Intensity Objects (%)” value [1] was 0%. For the same compound, the “Population Membrane Permeable-Phenotype (%)” value [1] was 2.82% and 2.93%, the “Population Mitochondria Different-Phenotype (%)” value [1] was 7.75% and 8.29% and the “Population Mitotic Cells (%)” value [1] was 94.12% and 82.35%. For the same compound, the “Population Normal (%)” value [1] was 100%, the “Population Tubulin-Different-Phenotype (%)” value [1] was 11.27% and 12.2% and the “Total Cell Count” value [1] was 221 and 232. For the same compound, the “Population Apoptotic (%)” value [2] was 19.3% and 38.89%, the “Population Fragmented Nuclei (%)” value [2] was 9.18% and 4.02% and the “Population Healthy Nuclei (%)” value [2] was 63.29% and 85.63%. The “Population Hoechst High Intensity Objects (%)” value [2] was 0%, the “Population Membrane Permeable-Phenotype (%)” value [2] was 3.05% and 0% and the “Population Mitochondria Different-Phenotype (%)” value [2] was 10.69% and 10.07%. For the same compound, the “Population Mitotic Cells (%)” value [2] was 80.7% and 61.11%, the “Population Normal (%)” value [2] was 100% and the “Population Pyknosed Nuclei (%)” value [2] was 27.54% and 10.34%. For the same compound, the “Population Tubulin-Different-Phenotype (%)” value [2] was 10.69% and 8.05%, the “Total Cell Count” value [2] was 207 and 174 and the “Population Apoptotic (%)” value [3] was 11.11% and 33.33%. For the same compound, the “Population Fragmented Nuclei (%)” value [3] was 6.64% and 2.82%, the “Population Healthy Nuclei (%)” value [3] was 78.42% and 89.92% and the “Population Hoechst High Intensity Objects (%)” value [3] was 0%. For the same compound, the “Population Membrane Permeable-Phenotype (%)” value [3] was 4.23% and 2.69%, the “Population Mitochondria Different-Phenotype (%)” value [3] was 0.53% and 5.83% and the “Population Mitotic Cells (%)” value [3] was 88.89% and 66.67%. For the same compound, the “Population Normal (%)” value [3] was 100%, the “Population Pyknosed Nuclei (%)” value [3] was 14.94% and 7.26% and the “Population Tubulin-Different-Phenotype (%)” value [3] was 7.41% and 11.66%. The “Total Cell Count” value [3] was 241 and 248, the “Population Apoptotic (%)” value [4] was 18.18% and 44.44% and the “Population Fragmented Nuclei (%)” value [4] was 6.51% and 6.08%. For the same compound, the “Population Healthy Nuclei (%)” value [4] was 78.14% and 88.95%, the “Population Hoechst High Intensity Objects (%)” value [4] was 0% and the “Population Membrane Permeable-Phenotype (%)” value [4] was 2.38% and 0%. The “Population Mitochondria Different-Phenotype (%)” value [4] was 4.76% and 8.07%, the “Population Mitotic Cells (%)” value [4] was 81.82% and 55.56% and the “Population Normal (%)” value [4] was 100%. The “Population Tubulin-Different-Phenotype (%)” value [4] was 13.69% and 11.8%, the “Total Cell Count” value [4] was 215 and 181 and the “Population Apoptotic (%)” value [5] was 30.77% and 83.33%. For the same compound, the “Population Fragmented Nuclei (%)” value [5] was 11.15% and 6.02%, the “Population Healthy Nuclei (%)” value [5] was 83.85% and 91.57% and the “Population Hoechst High Intensity Objects (%)” value [5] was 0%. For the same compound, the “Population Membrane Permeable-Phenotype (%)” value [5] was 0.92% and 3.07%, the “Population Normal (%)” value [5] was 100% and the “Population Pyknosed Nuclei (%)” value [5] was 5% and 2.41%. For the same compound, the “Population Tubulin-Different-Phenotype (%)” value [5] was 3.21% and 10.09%, the “Total Cell Count” value [5] was 260 and 249 and the “Population Apoptotic (%)” value [6] was 50% and 33.33%. The “Population Fragmented Nuclei (%)” value [6] was 10.31% and 6.56%, the “Population Healthy Nuclei (%)” value [6] was 86.64% and 90.16% and the “Population Hoechst High Intensity Objects (%)” value [6] was 0%. For the same compound, the “Population Membrane Permeable-Phenotype (%)” value [6] was 0.44% and 0.61%, the “Population Mitotic Cells (%)” value [6] was 50% and 66.67% and the “Population Normal (%)” value [6] was 100%. For the same compound, the “Population Pyknosed Nuclei (%)” value [6] was 3.05% and 3.28%, the “Population Tubulin-Different-Phenotype (%)” value [6] was 3.08% and 11.52% and the “Total Cell Count” value [6] was 262 and 183.
In the case of `CCCn1c(=O)c2[nH]c(C3CCCC3)nc2n(CCC)c1=O` [1,3-DIPROPYL-8-CYCLOPENTYLXANTHINE [DPCPX]], the “Population Apoptotic (%)” value [1] is reported as 38% and 30%, the “Population Fragmented Nuclei (%)” value [1] is reported as 10% and 25% and the “Population Healthy Nuclei (%)” value [1] is reported as 73% and 46%. For the same compound, the “Population Hoechst High Intensity Objects (%)” value [1] was 3%, the “Population Membrane Permeable-Phenotype (%)” value [1] was 0% and 1% and the “Population Mitochondria Different-Phenotype (%)” value [1] was 1% and 10%. For the same compound, the “Population Mitotic Cells (%)” value [1] was 61% and 69%, the “Population Normal (%)” value [1] was 96% and the “Population Pyknosed Nuclei (%)” value [1] was 15% and 28%. For the same compound, the “Population Tubulin-Different-Phenotype (%)” value [1] was 29% and 50%, the “Total Cell Count” value [1] was 175 and 156 and the “Population Apoptotic (%)” value [2] was 58% and 25%. The “Population Fragmented Nuclei (%)” value [2] was 18% and 32%, the “Population Healthy Nuclei (%)” value [2] was 65% and 47% and the “Population Hoechst High Intensity Objects (%)” value [2] was 3% and 6%. The “Population Membrane Permeable-Phenotype (%)” value [2] was 0% and 12%, the “Population Mitochondria Different-Phenotype (%)” value [2] was 10% and 3% and the “Population Mitotic Cells (%)” value [2] was 41% and 75%. The “Population Normal (%)” value [2] was 96% and 93%, the “Population Pyknosed Nuclei (%)” value [2] was 17% and 20% and the “Population Tubulin-Different-Phenotype (%)” value [2] was 47% and 59%. The “Total Cell Count” value [2] was 104 and 129, the “Population Apoptotic (%)” value [3] was 50% and 75% and the “Population Fragmented Nuclei (%)” value [3] was 13% and 30%. The “Population Healthy Nuclei (%)” value [3] was 77% and 48%, the “Population Hoechst High Intensity Objects (%)” value [3] was 2% and 3% and the “Population Membrane Permeable-Phenotype (%)” value [3] was 0% and 4%. The “Population Mitochondria Different-Phenotype (%)” value [3] was 2% and 12%, the “Population Mitotic Cells (%)” value [3] was 50% and 24% and the “Population Normal (%)” value [3] was 97% and 96%. For the same compound, the “Population Pyknosed Nuclei (%)” value [3] was 9% and 21%, the “Population Tubulin-Different-Phenotype (%)” value [3] was 30% and 54% and the “Total Cell Count” value [3] was 177 and 159. For the same compound, the “Population Fragmented Nuclei (%)” value [4] was 17% and 35%, the “Population Healthy Nuclei (%)” value [4] was 61% and 40% and the “Population Hoechst High Intensity Objects (%)” value [4] was 3% and 6%. The “Population Membrane Permeable-Phenotype (%)” value [4] was 6% and 8%, the “Population Mitochondria Different-Phenotype (%)” value [4] was 9% and 4% and the “Population Mitotic Cells (%)” value [4] was 36% and 79%. The “Population Normal (%)” value [4] was 96% and 93%, the “Population Pyknosed Nuclei (%)” value [4] was 22% and 24% and the “Population Tubulin-Different-Phenotype (%)” value [4] was 49% and 63%. The “Total Cell Count” value [4] was 104 and 125, the “Population Apoptotic (%)” value [5] was 72% and 47% and the “Population Fragmented Nuclei (%)” value [5] was 16% and 39%. The “Population Healthy Nuclei (%)” value [5] was 70% and 48%, the “Population Hoechst High Intensity Objects (%)” value [5] was 2% and 7% and the “Population Membrane Permeable-Phenotype (%)” value [5] was 0% and 5%. The “Population Mitotic Cells (%)” value [5] was 27% and 52%, the “Population Normal (%)” value [5] was 97% and 92% and the “Population Pyknosed Nuclei (%)” value [5] was 12%. For the same compound, the “Population Tubulin-Different-Phenotype (%)” value [5] was 35% and 55%, the “Total Cell Count” value [5] was 182 and 170 and the “Population Apoptotic (%)” value [6] was 57% and 50%. The “Population Fragmented Nuclei (%)” value [6] was 24% and 43%, the “Population Healthy Nuclei (%)” value [6] was 55% and 45% and the “Population Hoechst High Intensity Objects (%)” value [6] was 3% and 2%. The “Population Mitochondria Different-Phenotype (%)” value [6] was 13% and 8%, the “Population Mitotic Cells (%)” value [6] was 42% and 50% and the “Population Normal (%)” value [6] was 96% and 97%. The “Population Pyknosed Nuclei (%)” value [6] was 20% and 10%, the “Population Tubulin-Different-Phenotype (%)” value [6] was 50% and 78% and the “Total Cell Count” value [6] was 98 and 136.

Source: ChEMBL document CHEMBL5724801, “EUbOPEN Chemogenomics Library - Multiplex” (2024)
